Measurements published in ChEMBL document CHEMBL4270513, “Replacement of Arg with Nle and modified D-Phe in the core sequence of MSHs, Ac-His-D-Phe-Arg-Trp-NH2, leads to hMC1R selectivity and pigmentation” (Eur J Med Chem, 2018).
Active and inactive are the calls of the source. No cut-off for these calls is given here. Square brackets hold non-standard residues; d marks the D form. Peptide text beside a SMILES is read from it. dPhe(4-CF3) = N[C@H](Cc1ccc(C(F)(F)F)cc1)C(=O)O; dPhe(4-Br) = N[C@H](Cc1ccc(Br)cc1)C(=O)O; dPhe(4-Cl) = N[C@H](Cc1ccc(Cl)cc1)C(=O)O; dPhe(4-F) = N[C@H](Cc1ccc(F)cc1)C(=O)O; d2Nal = N[C@H](Cc1ccc2ccccc2c1)C(=O)O; Nle = CCCC[C@H](N)C(=O)O

Tests used:
Melanocortin receptor 5 [1] = target: T1, Melanocortin receptor 5 (Homo sapiens, UniProt P33032); experiment: Displacement of [125I]-[Nle4,d-Phe7]-alpha-MSH from human MC5R expressed in HEK293 cells at 10 uM after 40 mins by gamma counting analysis relative to control; type: cell-based
Outline: (§1)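 Binding efficiency = maximal % displacement of [125I]-NDP-α-MSH observed at 10 μM peptide; 0% displacement at 10 μM scored as no binding.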

[2] = target: T2, Melanocyte-stimulating hormone receptor (Homo sapiens, UniProt Q01726); experiment: Agonist activity at human MC1R expressed in HEK293 cells after 3 mins by cAMP assay; type: functional, cell-based
Melanocortin receptor 3 [3] = target: T3, Melanocortin receptor 3 (Homo sapiens, UniProt P41968); experiment: Agonist activity at human MC3R expressed in HEK293 cells after 3 mins by cAMP assay; type: functional, cell-based
Melanocortin receptor 3 [4] = target: T3, Melanocortin receptor 3; experiment: Agonist activity at human MC3R expressed in HEK293 cells at 10 uM after 3 mins by cAMP assay relative to MT-2; type: functional, cell-based
Outline: (§2)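 cAMP produced at a single 10 μM peptide concentration, expressed as % of the response to MT-II run as control; 0% accumulation reported as no activity.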

Melanocortin receptor 3 [5] = target: T3, Melanocortin receptor 3; experiment: Displacement of [125I]-[Nle4,d-Phe7]-alpha-MSH from human MC3R expressed in HEK293 cells at 10 uM after 40 mins by gamma counting analysis relative to control; type: cell-based; outline: as §1
Melanocortin receptor 3 [6] = target: T3, Melanocortin receptor 3; experiment: Displacement of [125I]-[Nle4,d-Phe7]-alpha-MSH from human MC3R expressed in HEK293 cells after 40 mins by gamma counting analysis; type: cell-based
Melanocortin receptor 5 [7] = target: T1, Melanocortin receptor 5; experiment: Agonist activity at human MC5R expressed in HEK293 cells at 10 uM after 3 mins by cAMP assay relative to MT-2; type: functional, cell-based; outline: as §2
Anolis carolinensis = experiment: Induction of pigmentation effect in lizard at 3 ug/g, ip at 1 hr post dose; type: functional, organism-based
Outline: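 Anolis carolinensis lizards, peptide dissolved in saline at 1 mM, single intraperitoneal dose of 3 μg/g body weight; vehicle-injected animals as control. Skin colour change versus pre-injection appearance scored visually and photographed, followed up to 24 h.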

Melanocortin receptor 4 [8] = target: T4, Melanocortin receptor 4 (Homo sapiens, UniProt P32245); experiment: Agonist activity at human MC4R expressed in HEK293 cells after 3 mins by cAMP assay; type: functional, cell-based
Melanocortin receptor 4 [9] = target: T4, Melanocortin receptor 4; experiment: Displacement of [125I]-[Nle4,d-Phe7]-alpha-MSH from human MC4R expressed in HEK293 cells after 40 mins by gamma counting analysis; type: cell-based
[10] = target: T2, Melanocyte-stimulating hormone receptor; experiment: Displacement of [125I]-[Nle4,d-Phe7]-alpha-MSH from human MC1R expressed in HEK293 cells after 40 mins by gamma counting analysis; type: cell-based
Homo sapiens [11] = species on record: Homo sapiens; experiment: Selectivity ratio of EC50 for human MC3R to EC50 for human MC1R
[12] = target: T2, Melanocyte-stimulating hormone receptor; experiment: Agonist activity at human MC1R expressed in HEK293 cells at 10 uM after 3 mins by cAMP assay relative to MT-2; type: functional, cell-based; outline: as §2
Melanocortin receptor 5 [13] = target: T1, Melanocortin receptor 5; experiment: Agonist activity at human MC5R expressed in HEK293 cells after 3 mins by cAMP assay; type: functional, cell-based
Homo sapiens [14] = species on record: Homo sapiens; experiment: Selectivity ratio of EC50 for human MC4R to EC50 for human MC1R
Homo sapiens [15] = species on record: Homo sapiens; experiment: Selectivity ratio of EC50 for human MC5R to EC50 for human MC1R
[16] = target: T2, Melanocyte-stimulating hormone receptor; experiment: Displacement of [125I]-[Nle4,d-Phe7]-alpha-MSH from human MC1R expressed in HEK293 cells at 10 uM after 40 mins by gamma counting analysis relative to control; type: cell-based; outline: as §1
Melanocortin receptor 5 [17] = target: T1, Melanocortin receptor 5; experiment: Displacement of [125I]-[Nle4,d-Phe7]-alpha-MSH from human MC5R expressed in HEK293 cells after 40 mins by gamma counting analysis; type: cell-based

T1 sequence (P33032 whole entry): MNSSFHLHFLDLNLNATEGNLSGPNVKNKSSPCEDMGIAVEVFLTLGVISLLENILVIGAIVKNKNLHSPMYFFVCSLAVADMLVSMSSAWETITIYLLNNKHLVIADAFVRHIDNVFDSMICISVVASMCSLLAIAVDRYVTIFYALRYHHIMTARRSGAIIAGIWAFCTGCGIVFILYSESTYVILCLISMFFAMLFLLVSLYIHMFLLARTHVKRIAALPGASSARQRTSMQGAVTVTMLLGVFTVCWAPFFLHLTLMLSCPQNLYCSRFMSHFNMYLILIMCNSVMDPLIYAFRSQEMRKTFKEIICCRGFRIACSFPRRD
T4 sequence (P32245 whole entry): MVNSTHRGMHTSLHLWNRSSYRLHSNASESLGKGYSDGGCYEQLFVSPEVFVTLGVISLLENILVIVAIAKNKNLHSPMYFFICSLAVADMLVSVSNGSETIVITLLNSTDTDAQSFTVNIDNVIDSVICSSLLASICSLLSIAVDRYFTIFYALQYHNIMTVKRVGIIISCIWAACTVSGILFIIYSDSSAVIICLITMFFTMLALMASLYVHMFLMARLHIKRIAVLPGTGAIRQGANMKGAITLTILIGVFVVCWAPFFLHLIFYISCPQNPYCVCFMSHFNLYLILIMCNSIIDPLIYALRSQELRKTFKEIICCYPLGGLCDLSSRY
T3 sequence (P41968 whole entry): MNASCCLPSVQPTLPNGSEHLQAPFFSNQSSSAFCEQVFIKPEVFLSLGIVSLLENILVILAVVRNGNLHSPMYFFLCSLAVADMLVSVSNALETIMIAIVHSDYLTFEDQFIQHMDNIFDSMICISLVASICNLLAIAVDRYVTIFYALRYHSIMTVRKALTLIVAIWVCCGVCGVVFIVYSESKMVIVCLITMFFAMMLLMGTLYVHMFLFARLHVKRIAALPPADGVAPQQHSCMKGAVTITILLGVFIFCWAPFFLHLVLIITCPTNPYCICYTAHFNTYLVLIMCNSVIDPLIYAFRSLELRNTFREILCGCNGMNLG

%max (Melanocortin receptor 5 [1]) [%] | EC50 [2] [nM] | EC50 (Melanocortin receptor 3 [3]) [nM] | Activity (Melanocortin receptor 3 [4]) [%] | %max (Melanocortin receptor 3 [5]) [%] | IC50 (Melanocortin receptor 3 [6]) [nM] | Activity (Melanocortin receptor 5 [7]) [%] | EC50 (Melanocortin receptor 4 [8]) [nM] | IC50 (Melanocortin receptor 4 [9]) [nM] | IC50 [10] [nM] | Ratio EC50 (Homo sapiens [11]) | Activity [12] [%] | EC50 (Melanocortin receptor 5 [13]) [nM] | Ratio EC50 (Homo sapiens [14]) | Ratio EC50 (Homo sapiens [15]) | %max [16] [%] | IC50 (Melanocortin receptor 5 [17]) [nM] | SMILES | Activity (Anolis carolinensis)
37 | 10 | 252 | 85 | 62 | 90 | 44 | 407 | 835 | 339 | 25 | 100 | > 1000 | 41 | > 100 | 49 | 37 | CCCC[C@H](NC(=O)[C@@H](Cc1ccc(C(F)(F)F)cc1)NC(=O)[C@H](Cc1cnc[nH]1)NC(C)=O)C(=O)N[C@@H](Cc1c[nH]c2ccccc12)C(N)=O (Ac-H[dPhe(4-CF3)][Nle]W-NH2) | Active
0 | 11 | 57 | 93 | 51 | 224 | 33 | 36 | 53 | 154 |  | 100 | > 1000 |  |  | 61 |  | CCCC[C@H](NC(=O)[C@@H](Cc1ccc(Br)cc1)NC(=O)[C@H](Cc1cnc[nH]1)NC(C)=O)C(=O)N[C@@H](Cc1c[nH]c2ccccc12)C(N)=O (Ac-H[dPhe(4-Br)][Nle]W-NH2) | 
0 | 25 | 315 | 100 | 13 | > 1000 | 0 | 280 | > 1000 | 243 |  | 100 |  |  |  | 33 |  | CCCC[C@H](NC(=O)[C@@H](Cc1ccc(F)cc1)NC(=O)[C@H](Cc1cnc[nH]1)NC(C)=O)C(=O)N[C@@H](Cc1c[nH]c2ccccc12)C(N)=O (Ac-H[dPhe(4-F)][Nle]W-NH2) | 
0 | 6.5 | 116 | 87 | 45 | > 1000 | 52 | 17 | > 1000 | 122 |  | 100 | 433 |  |  | 81 |  | CCCC[C@H](NC(=O)[C@@H](Cc1ccc(Cl)cc1)NC(=O)[C@H](Cc1cnc[nH]1)NC(C)=O)C(=O)N[C@@H](Cc1c[nH]c2ccccc12)C(N)=O (Ac-H[dPhe(4-Cl)][Nle]W-NH2) | 
0 | 418 | 255 | 17 | 80 | > 1000 | 0 | 133 | > 1000 | > 1000 |  | 100 |  |  |  | 65 |  | CCCC[C@H](NC(=O)[C@@H](Cc1ccc2ccccc2c1)NC(=O)[C@H](Cc1cnc[nH]1)NC(C)=O)C(=O)N[C@@H](Cc1c[nH]c2ccccc12)C(N)=O (Ac-H[d2Nal][Nle]W-NH2) | 
44 | 52 | 120 | 100 | 15 | > 1000 | 48 | 928 | 65 | 50 |  | 100 | 37 |  |  | 42 | 46 | CCCC[C@H](NC(=O)[C@@H](Cc1ccccc1)NC(=O)[C@H](Cc1cnc[nH]1)NC(C)=O)C(=O)N[C@@H](Cc1c[nH]c2ccccc12)C(N)=O (Ac-H[dF][Nle]W-NH2) | 
 | 4.3 | 7.1 |  |  | 63 |  |  |  | 105 |  |  | 3.9 |  |  |  | 109 | CC(=O)N[C@@H](Cc1cnc[nH]1)C(=O)N[C@H](Cc1ccccc1)C(=O)N[C@@H](CCCN=C(N)N)C(=O)N[C@@H](Cc1c[nH]c2ccccc12)C(N)=O | 

Further lines, the compound ahead of its results:

SMILES | %max (Melanocortin receptor 5 [1]) [%] | EC50 [2] [nM] | EC50 (Melanocortin receptor 3 [3]) [nM] | Activity (Melanocortin receptor 3 [4]) [%] | %max (Melanocortin receptor 3 [5]) [%] | IC50 (Melanocortin receptor 3 [6]) [nM] | Activity (Melanocortin receptor 5 [7]) [%] | EC50 (Melanocortin receptor 4 [8]) [nM] | IC50 (Melanocortin receptor 4 [9]) [nM] | IC50 [10] [nM] | Ratio EC50 (Homo sapiens [11]) | Activity [12] [%] | EC50 (Melanocortin receptor 5 [13]) [nM] | Ratio EC50 (Homo sapiens [14]) | Ratio EC50 (Homo sapiens [15]) | %max [16] [%] | IC50 (Melanocortin receptor 5 [17]) [nM] | Activity (Anolis carolinensis)
CC(=O)N[C@@H](Cc1cnc[nH]1)C(=O)N[C@H](Cc1ccccc1)C(=O)N[C@@H](CCCNC(=N)N)C(=O)N[C@@H](Cc1c[nH]c2ccccc12)C(N)=O | 100 |  |  | 100 | 100 |  | 63 |  |  |  |  | 100 |  |  |  | 100 |  | 
CCCC[C@H](NC(=O)[C@@H](Cc1ccc(F)cc1)NC(=O)[C@@H]1CCCN1C(C)=O)C(=O)N[C@@H](Cc1c[nH]c2ccccc12)C(N)=O (Ac-P[dPhe(4-F)][Nle]W-NH2) | 0 | > 1000 | > 1000 | 56 | 35 | 46.8 | 0 |  |  | 0.74 |  | 46 |  |  |  | 28 |  | 
CCCC[C@H](NC(=O)[C@@H](Cc1ccc(C(F)(F)F)cc1)NC(=O)[C@@H]1CCCN1C(C)=O)C(=O)N[C@@H](Cc1c[nH]c2ccccc12)C(N)=O (Ac-P[dPhe(4-CF3)][Nle]W-NH2) | 0 |  |  | 0 | 33 | > 1000 | 0 |  | 2.1 |  |  | 0 |  |  |  | 0 |  | 
CCCC[C@H](NC(=O)[C@@H](Cc1ccc(Cl)cc1)NC(=O)[C@@H]1CCCN1C(C)=O)C(=O)N[C@@H](Cc1c[nH]c2ccccc12)C(N)=O (Ac-P[dPhe(4-Cl)][Nle]W-NH2) | 0 | 3 | > 1000 | 23.1 | 35 | > 1000 | 0 |  |  | 1.9 |  | 63 |  |  |  | 18 |  | 
CCCC[C@H](NC(=O)[C@@H](Cc1ccc(Br)cc1)NC(=O)[C@@H]1CCCN1C(C)=O)C(=O)N[C@@H](Cc1c[nH]c2ccccc12)C(N)=O (Ac-P[dPhe(4-Br)][Nle]W-NH2) | 0 | > 1000 | > 1000 | 23.1 | 76 | > 1000 | 0 |  | 10 | 80 |  | 39 |  |  |  | 30 |  | 
CCCC[C@H](NC(=O)[C@@H](Cc1ccccc1)NC(=O)[C@@H]1CCCN1C(C)=O)C(=O)N[C@@H](Cc1c[nH]c2ccccc12)C(N)=O (Ac-P[dF][Nle]W-NH2) | 0 |  |  | 0 | 65 | > 1000 | 0 |  |  |  |  | 0 |  |  |  | 0 |  | 
